Source: PubChem
Most compounds without a hit are left out; they make up all but 3.1% or so of the library.
KCNQ1 pot – potentiators or activators of KCNQ1 channel, primary screen, cell-based, thallium flux, high-throughput; Potassium voltage-gated channel subfamily KQT member 1 (Homo sapiens), P51787; CHO-K1 KCNQ1, thallium flux FluxOR fluorescence; active compounds read high; B-score at 10 µM; 310,000 compounds, 0.35% hits; AID 2648, 2010;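 active = fluorescence ratio B-score, a plate-corrected score, at least three library SD, with initial intensity B-score within 5 SD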
Target sequence (P51787 whole entry, looked up): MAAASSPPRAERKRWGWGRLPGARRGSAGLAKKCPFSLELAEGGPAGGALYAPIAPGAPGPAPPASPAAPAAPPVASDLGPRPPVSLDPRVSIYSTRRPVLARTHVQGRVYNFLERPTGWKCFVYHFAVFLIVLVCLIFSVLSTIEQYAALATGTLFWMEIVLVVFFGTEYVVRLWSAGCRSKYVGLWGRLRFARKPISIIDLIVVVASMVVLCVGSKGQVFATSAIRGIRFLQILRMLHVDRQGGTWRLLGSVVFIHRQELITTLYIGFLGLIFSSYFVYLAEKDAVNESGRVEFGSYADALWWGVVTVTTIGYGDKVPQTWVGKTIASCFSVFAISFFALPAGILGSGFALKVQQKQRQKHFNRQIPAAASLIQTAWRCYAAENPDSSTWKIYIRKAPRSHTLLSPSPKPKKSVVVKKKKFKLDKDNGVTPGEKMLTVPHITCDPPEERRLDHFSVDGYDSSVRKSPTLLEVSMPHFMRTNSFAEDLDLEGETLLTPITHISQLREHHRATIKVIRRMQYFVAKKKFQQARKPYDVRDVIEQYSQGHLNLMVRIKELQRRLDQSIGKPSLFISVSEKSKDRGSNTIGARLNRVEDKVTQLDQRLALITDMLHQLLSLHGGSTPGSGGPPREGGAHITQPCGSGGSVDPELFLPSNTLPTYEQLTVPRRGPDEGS
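System: Stable KCNQ1 CHO-K1 line | Incubation: 90 min dye loading and 20 min compound exposure, both at room temperature | Measure: Ratio B score | Medium: Assay buffer for compound exposure, DMSO matched across wells | Compound dosing: Single-concentration screen | Probe or stimulus: K+/Tl+ depolarizing stimulus | Measured by: Kinetic FluxOR fluorescence, 10 s baseline plus 110 s post-stimulus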
KCNQ1 inh – inhibitors of human KCNQ1 channel, primary screen, cell-based, thallium flux, high-throughput | 310,000 compounds, 1.3% hits | AID 2642, 2010 | Potassium voltage-gated channel subfamily KQT member 1 (Homo sapiens), P51787 | B-score at 10 µM | CHO-K1 KCNQ1, FluxOR thallium flux fluorescence; active compounds read high;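 active = compounds whose thallium flux B-score, printed positive for inhibition, exceeds three library SD while starting fluorescence stays within three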;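 also: channel opened by potassium depolarization with thallium stimulus after 20 min compound exposure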
KCNK9 block – KCNK9 potassium channel inhibitors, primary screen, HEK293 cells, thallium flux | Potassium channel subfamily K member 9 (Homo sapiens), Q9NPC2 | FluxOR thallium flux fluorescence; active compounds read low | B-score at 10 µM | 310,000 compounds, 1.2% hits | AID 488922, 2010;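 active = ratio B-score over 3 SD below the library mean, with starting fluorescence within 5 SD of its mean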;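 also: negative B-score means less thallium flux so channel inhibition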
KCNK3 block – human KCNK3 channel inhibitors, primary screen, CHO cells, FluxOR thallium flux, B-score. FluxOR fluorescence; active compounds read low. B-score at 10 µM. 340,000 compounds, 0.84% hits;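 active = B-score under library mean minus 4 SD, starting fluorescence ratio at most library mean plus 5 SD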;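 also: more negative B-score means stronger inhibition of thallium flux through KCNK3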
hERG protect – hERG rescue from dofetilide block, primary screen, cell-based, CHO-hERG, FluxOR thallium flux, dofetilide IC70; Voltage-gated inwardly rectifying potassium channel KCNH2 (Homo sapiens), Q12809; dofetilide IC70 present; activation (rescue from dofetilide block), less the hit threshold, % at 10 µM; 310,000 compounds, 0.51% hits;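 active = activation above the mean of controls blocked by dofetilide plus 5 SD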;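 also: thallium influx through hERG after potassium depolarization seen as dye fluorescence rise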
KCNK3 inh conf – retest of human KCNK3 channel inhibitors, confirmation, CHO cells, FluxOR thallium flux, triplicate; FluxOR fluorescence; 0% buffer, 100% carvedilol maximal block; 2,400 compounds, 99% hits; AID 651638, 2012; ratio percent of control, % at 10 µM; shares compounds with KCNK3 block;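 active = ratio percent of control, averaged over triplicates, above buffer control mean plus 5 SD, cut at about 64% in these data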;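 also: ratio is the fluorescence rise from min to max over baseline after thallium stimulus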
KCNK3 noninduced – thallium flux inhibition in non-induced cells, primary screen, counter-screen for KCNK3 inhibitor project, cell-based, non-induced KCNK3 line, FluxOR thallium, triplicate; shares compounds with KCNK3 block; thallium flux ratio (lower = more inhibition) at 10 µM; 2,400 compounds, 40% hits; non-induced KCNK3 parental cells; active compounds read low;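 active = thallium flux ratio, averaged over three wells, more than 5 SD below the buffer control mean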;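 also: host cells are CHO cells without KCNK3 induction; ratio is peak minus trough fluorescence over baseline then normalized to buffer controls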
Active calls of the source: *; i = inactive; · = not tested or not shown.

SMILES	KCNQ1 pot	KCNQ1 inh	KCNK9 block	KCNK3 block	hERG protect	KCNK3 inh conf	KCNK3 noninduced
COc1cccc(CC(=O)OCC(=O)NC(C)c2ccc(F)cc2)c1 (stereo unspecified)	·	·	·	i	·	·	·
O=C(Nc1cccnc1)c1cc(-c2cccnc2)nc2ccc(Br)cc12	i	i	-7.7*	-13*	-16	124*	0.12*
CCOc1nc(CC(C)C)c2c(c1C#N)CC(C)(C)OC2	i	i	i	-9*	-14	111*	i
COc1ccc(CNc2oc(COc3ccccc3)nc2C#N)cc1	i	i	i	-8.9*	-12	117*	0.16*
c1ccc(CN2CCN(c3nc4ccccc4c4ccccc34)CC2)cc1	i	i	i	-11*	-11	98*	i
CC(=O)N1c2ccc(S(=O)(=O)N3CCCCC3)cc2CC1C(=O)Nc1ccc(F)cc1C (stereo unspecified)	i	i	i	-10*	-9	91*	i
Cc1noc(-c2ccccc2)c1NC(=O)Nc1ccc(Cl)cc1	i	i	i	-11*	-9	106*	i
O=C(COn1nnc2ccc(S(=O)(=O)N3CCOCC3)cc21)Nc1c(F)c(F)c(F)c(F)c1F	i	i	-7.4*	-8.8*	-11	87*	i
CCOC(=O)CCSc1nc(C(C)(C)C)cc(C(F)(F)F)c1C#N	i	6*	i	-8.9*	-13	131*	0.13*
COCC1CCCN(C(=O)c2ccc3nc(Cc4cccc(Cl)c4)oc3c2)C1 (stereo unspecified)	i	i	i	-9.5*	-6	96*	i
CCc1c(-c2ccccc2)nc2nc(C)c(C)nn12	i	i	i	-8.9*	-8	104*	0.14*
O=C(NCC1CCCO1)c1cccc2c1C(=O)c1ccc(N3CCC(Cc4ccccc4)CC3)cc1S2(=O)=O (stereo unspecified)	·	·	·	i	·	·	·
CCN(CC(=O)NCc1cccs1)C(=O)c1cccc(S(=O)(=O)Nc2ccc(OC)cc2)c1	i	i	i	i	-13	·	·
Cc1ccc2c(CN(C)Cc3cccc(Cl)c3)cc(=O)oc2c1C	i	i	i	-8.7*	-8	126*	i
O=C(c1cc(-c2cccc(O)c2)on1)N1CCCCCC1	i	i	i	-11*	-2	68*	i
COc1ccc(C(=O)Nc2ccc(C)c(S(=O)(=O)N3CCCCCC3)c2)cc1	i	i	i	i	-21	·	·
CCOc1ccc(C2C(C#N)=C(N)Oc3cc(O)ccc32)cc1OCC (stereo unspecified)	i	i	i	-9.3*	-6	99*	i
COc1ccc(C)cc1NC(=O)c1sc2ncnc(N3CCN(c4ccccn4)CC3)c2c1C	i	i	i	-11*	-3	116*	i
CCC(C)N(C(=O)COC(=O)c1ccccc1SCC(=O)N1CCCC1)C1CCS(=O)(=O)C1 (stereo unspecified)	i	i	i	i	-11	·	·
COc1ccc(C2Nc3ccccc3C(=O)N2c2ccc(C)cc2)cc1Cn1nnc2ccccc21 (stereo unspecified)	i	i	i	-8.8*	-12	111*	0.16*
CCc1cc(C(=O)OC)c(NC(=O)CN2CCN(C(=O)C3CCCO3)CC2)s1 (stereo unspecified)	i	i	i	i	-5	·	·
CC(C)n1c2ccccc2c2cc([N+](=O)[O-])ccc21	i	i	i	i	1	·	·
CN=c1scc(-c2ccccc2F)n1/N=C(\C)c1cccnc1	i	i	i	i	-12	·	·
N/C(=N\OC(=O)c1cccc2ccccc12)c1ccncc1	i	i	i	i	-14	·	·
COc1cccc(CN2CCN(CC#Cc3ccccc3)CC2CCO)c1 (stereo unspecified)	i	i	i	i	-5	·	·
SMILES	KCNQ1 pot	KCNQ1 inh	KCNK9 block	KCNK3 block	hERG protect	KCNK3 inh conf	KCNK3 noninduced
Cc1cc(Cl)ccc1OCC(=O)N(Cc1cccs1)C1CCS(=O)(=O)C1 (stereo unspecified)	i	i	i	-9.9*	-10	59*	0.16*
Cc1ccc(S(=O)(=O)N2CCN(C(=O)COC(=O)C3CCC3)CC2)c(C)c1	i	i	i	i	-5	·	·
CCc1ccc(-c2cc(C)no2)cc1S(=O)(=O)N1CCN(c2ccccc2OC)CC1	i	i	i	-9.6*	-13	83*	0.15*
COc1ccc(OC)c2c1C(=O)c1ccccc1C2=O	i	i	i	·	-43	·	·
CCC1SC2=NC(C)=C(C(=O)OC)C(c3cccs3)N2C1=O (stereo unspecified)	i	i	i	-13*	-8	89*	i
O=c1c2c3c(sc2nc(NCCO)n1Cc1ccco1)CCCCC3	i	i	i	i	-2	·	·
O=C(O)c1ccc(-c2nc(-c3ccc(Cl)cc3Cl)cs2)cc1	i	i	i	i	1	·	·
O=C(CSc1nc2ccccc2c(=O)n1Cc1ccco1)c1ccccc1	i	i	i	-11*	1	91*	i
C[C@H](NC(=O)C1CC(=O)N(c2ccc3c(c2)OCO3)C1)C(=O)NC1CCCCC1 (stereo partly specified)	i	i	i	i	-3	·	·
O=C(NCCCSc1ccccc1)c1cc(Br)ccc1O	i	i	i	-8.8*	-15	151*	0.12*
Cc1cc(C)cc(OC(C)C(=O)Nc2ccccc2C(=O)NCc2cccnc2)c1 (stereo unspecified)	i	i	i	-9.7*	-8	84*	0.16*
COc1ccc(NS(=O)(=O)c2cccc(C(=O)N3CCN(S(=O)(=O)c4ccccc4)CC3)c2)cc1	·	·	·	i	·	·	·
C=C(c1cn(C(C)=O)c2ccccc12)c1cn(C(C)=O)c2ccccc12	·	·	·	-12*	·	62*	0.15*
COc1cc(N)c(Cl)cc1C(=O)OCC(=O)N1c2ccccc2NC(=O)C1(C)C	·	·	·	i	·	·	·
COc1ccccc1CN(C)CC(=O)Nc1cccc2ccccc12	i	i	i	i	-14	·	·
